Test results: ChEMBL document CHEMBL1149279, “2,4,6-trisubstituted pyrimidines as a new class of selective adenosine A1 receptor antagonists” (J Med Chem, 2004)

Assays:
[1] = biological target: T1, Adenosine receptor A2b (Homo sapiens) (UniProt P29275); test: Displacement of [3H]MRS1754 from human adenosine A2B receptor expressed in CHO cells at 1 uM; assay type: cell-based
T1 sequence (whole entry): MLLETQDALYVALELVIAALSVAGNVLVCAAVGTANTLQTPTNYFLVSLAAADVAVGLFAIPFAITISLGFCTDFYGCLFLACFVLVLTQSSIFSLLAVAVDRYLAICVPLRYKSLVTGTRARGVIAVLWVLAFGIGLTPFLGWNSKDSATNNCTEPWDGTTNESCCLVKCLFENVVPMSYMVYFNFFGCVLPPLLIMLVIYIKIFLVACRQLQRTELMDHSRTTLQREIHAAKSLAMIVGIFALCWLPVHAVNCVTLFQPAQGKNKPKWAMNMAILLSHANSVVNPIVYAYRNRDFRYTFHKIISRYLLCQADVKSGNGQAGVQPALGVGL
How it was run: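 CHO cells stably transfected with human A2B supply the membranes (20 μg protein). [3H]MRS1754 at 1.2 nM final, 1 h at 25 °C in 50 mM Tris/HCl, 10 mM MgCl2, 1 mM EDTA, 0.01 w/v % CHAPS. Nonspecific binding with 1 mM NECA. Filtration and scintillation counting; % displacement at 1 μM, n = 2.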

[2] = biological target: T2, Adenosine receptor A3 (Homo sapiens) (UniProt P0DMS8); test: Displacement of [125I]AB-MECA from human adenosine A3 receptor expressed in HEK293 cells at 1 uM; assay type: cell-based
T2 sequence (whole entry): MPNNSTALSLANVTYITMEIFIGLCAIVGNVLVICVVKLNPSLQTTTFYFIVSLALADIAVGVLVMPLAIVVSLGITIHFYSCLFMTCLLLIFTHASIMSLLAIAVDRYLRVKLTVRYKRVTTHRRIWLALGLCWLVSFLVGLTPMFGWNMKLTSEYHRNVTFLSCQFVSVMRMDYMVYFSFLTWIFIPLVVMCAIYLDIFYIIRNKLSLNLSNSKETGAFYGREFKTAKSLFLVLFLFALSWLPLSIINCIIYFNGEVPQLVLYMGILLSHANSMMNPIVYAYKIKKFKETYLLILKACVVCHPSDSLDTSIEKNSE

Adenosine receptor A2a [3] = biological target: T3, Adenosine receptor A2a (Homo sapiens, UniProt P29274); test: Displacement of [3H]ZM-241385 from human adenosine A2A receptor expressed in HEK293 cells; assay type: cell-based
T3 sequence (P29274 whole entry): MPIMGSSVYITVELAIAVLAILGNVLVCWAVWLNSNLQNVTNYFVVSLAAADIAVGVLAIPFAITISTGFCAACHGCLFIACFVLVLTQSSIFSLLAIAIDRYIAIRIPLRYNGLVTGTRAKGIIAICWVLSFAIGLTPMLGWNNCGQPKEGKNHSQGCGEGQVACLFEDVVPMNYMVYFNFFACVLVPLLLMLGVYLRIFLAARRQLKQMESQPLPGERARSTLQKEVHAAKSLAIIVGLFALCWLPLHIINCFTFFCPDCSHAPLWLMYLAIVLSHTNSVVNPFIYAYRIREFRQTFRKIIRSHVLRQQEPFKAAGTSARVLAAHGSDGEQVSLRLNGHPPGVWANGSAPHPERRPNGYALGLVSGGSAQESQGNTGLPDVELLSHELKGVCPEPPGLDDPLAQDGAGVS

[4] = biological target: T4, Adenosine receptor A1 (Homo sapiens) (UniProt P30542); test: Displacement of [3H]DPCPX from human adenosine A1 receptor expressed in CHO cells at 1 uM; assay type: cell-based
T4 sequence (whole entry): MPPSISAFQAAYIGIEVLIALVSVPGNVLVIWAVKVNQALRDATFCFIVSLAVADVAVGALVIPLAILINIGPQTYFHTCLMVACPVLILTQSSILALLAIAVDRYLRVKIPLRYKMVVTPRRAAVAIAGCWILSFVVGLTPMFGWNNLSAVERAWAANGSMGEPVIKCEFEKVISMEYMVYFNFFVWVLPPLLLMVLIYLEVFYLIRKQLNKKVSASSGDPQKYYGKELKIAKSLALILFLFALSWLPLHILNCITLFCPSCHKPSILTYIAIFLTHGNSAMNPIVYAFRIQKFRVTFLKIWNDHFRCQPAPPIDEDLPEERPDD

Adenosine receptor A2a [5] = biological target: T3, Adenosine receptor A2a; test: Displacement of [3H]ZM241385 from human adenosine A2A receptor expressed in HEK293 cells at 1 uM; assay type: cell-based
Adenosine receptor A3 = biological target: T5, Adenosine receptor A3 (Homo sapiens, UniProt P0DMS8); test: Displacement of [125I]AB-MECA from human adenosine A3 receptor expressed in HEK293 cells; assay type: cell-based
T5 sequence (P0DMS8 whole entry): T2 sequence (whole entry)

Adenosine receptor A1 = biological target: T6, Adenosine receptor A1 (Homo sapiens, UniProt P30542); test: Displacement of [3H]DPCPX from human adenosine A1 receptor expressed in CHO cells; assay type: cell-based
T6 sequence (P30542 whole entry): T4 sequence (whole entry)

[6] = biological target: T4, Adenosine receptor A1 (Homo sapiens); test: Antagonist activity at human adenosine A1 receptor expressed in CHO cells assessed as effect on forskolin-stimulated cAMP production at 1 uM; assay type: functional, cell-based; parameters: scale not given: the % may be the effect or the level left; conditions: filed as antagonist
How it was run: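 Human A1-expressing CHO cells, 2 × 10^5/well, grown overnight; in HEPES/DMEM (pH 7.4) with adenosine deaminase 0.8 IU/mL, rolipram 50 μM and cilostamide 50 μM, 30 min at 37 °C. Then CPA 1 μM, test compound 1 μM, 10 min; forskolin 10 μM added for 15 min. Stopped with ice-cold 0.1 M HCl. cAMP measured by [3H]cAMP/PKA competition; normalized to CPA (0%) and forskolin (100%). Three independent experiments in duplicate.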

[7] = biological target: T4, Adenosine receptor A1 (Homo sapiens); test: Antagonist activity at human adenosine A1 receptor expressed in CHO cells assessed as reversal of CPA-induced effect on forskolin-stimulated cAMP production at 10 uM; assay type: functional, cell-based; conditions: filed as antagonist
[8] = biological target: Adenosine receptors; A1 & A3 (Homo sapiens) (UniProt P30542+P0DMS8); test: Selectivity for human adenosine A1 receptor over human adenosine A3 receptor; assay type: protein assay

Activity [2] [%]	Ki (Adenosine receptor A2a [3])	Activity (Adenosine receptor A2a [5]) [%]	Ki (Adenosine receptor A3)	Ki (Adenosine receptor A1)	Structure (SMILES)	also measured
57	381 nM (antagonist)	–	–	–	CCC(CC)C(=O)Nc1cc(-c2ccccc2)nc(-c2ccccc2)n1	Activity ([1]; filed as antagonist): 72%
24	–	0	–	–	CCCCCC(=O)Nc1nc(-c2ccccc2)cc(-c2ccccc2)n1	Activity [4]: 28%
–	–	0	3280 nM (antagonist)	–	O=C(Nc1nc(-c2ccccc2)cc(-c2ccccc2)n1)c1ccc(Cl)cc1	Activity [4]: 0%
9	–	31	–	119 nM (antagonist)	O=C(Nc1nc(-c2ccccc2)cc(-c2ccccc2)n1)C1CCCCC1	–
41	–	45	–	–	COc1ccc(C(=O)Nc2nc(-c3ccccc3)cc(-c3ccccc3)n2)cc1	Activity [4]: 31%
27	–	11	–	27.1 nM (antagonist)	CCC(CC)C(=O)Nc1nc(-c2ccccc2)cc(-c2ccccc2)n1	–
–	179 nM (antagonist)	–	178 nM (antagonist)	–	O=C(Nc1cc(-c2ccccc2)nc(-c2ccccc2)n1)C1CCC1	Activity ([1]; filed as antagonist): 74%
39	–	32	–	–	CC(C)(C)CC(=O)Nc1cc(-c2ccccc2)nc(-c2ccccc2)n1	Activity [1]: 4%
–	–	48	392 nM (antagonist)	109 nM (antagonist)	CCCCCC(=O)Nc1cc(-c2ccccc2)nc(-c2ccccc2)n1	–
23	–	0	–	27.6 nM (antagonist)	CCCCC(=O)Nc1nc(-c2ccccc2)cc(-c2ccccc2)n1	–
–	196 nM (antagonist)	–	170 nM (antagonist)	–	O=C(Nc1cc(-c2ccccc2)nc(-c2ccccc2)n1)C1CCCC1	Activity ([1]; filed as antagonist): 52%; Activity [6]: 60%; Activity [7]: Antagonist
49	–	18	–	–	CC(C)(C)C(=O)Nc1cc(-c2ccccc2)nc(-c2ccccc2)n1	–
30	–	0	–	–	O=C(Nc1nc(-c2ccccc2)cc(-c2ccccc2)n1)c1ccc(Cl)c(Cl)c1	Activity [4]: 0%
–	157 nM (antagonist)	–	447 nM (antagonist)	–	CC(C)CC(=O)Nc1cc(-c2ccccc2)nc(-c2ccccc2)n1	–
–	893 nM (antagonist)	–	547 nM (antagonist)	46.4 nM (antagonist)	CCC(=O)Nc1nc(-c2ccccc2)cc(-c2ccccc2)n1	–
41	–	22	–	368 nM (antagonist)	O=C(Nc1nc(-c2ccccc2)cc(-c2ccccc2)n1)c1cccc(Cl)c1	–
–	–	31	237 nM (antagonist)	–	CC(=O)Nc1nc(-c2ccccc2)cc(-c2ccccc2)n1	–
–	81.9 nM (antagonist)	–	22.4 nM (antagonist)	–	CCC(=O)Nc1cc(-c2ccccc2)nc(-c2ccccc2)n1	Selectivity ratio [8]: 2

Activity [2] [%]	Ki (Adenosine receptor A2a [3])	Activity (Adenosine receptor A2a [5]) [%]	Ki (Adenosine receptor A3)	Ki (Adenosine receptor A1)	Structure (SMILES)	also measured
–	489 nM (antagonist)	–	6.88 nM (antagonist)	–	CC(=O)Nc1cc(-c2ccccc2)nc(-c2ccccc2)n1	–
–	–	0	1170 nM (antagonist)	–	COc1ccc(C(=O)Nc2cc(-c3ccccc3)nc(-c3ccccc3)n2)cc1	Activity [4]: 30%
33	–	0	–	–	O=C(Nc1cc(-c2ccccc2)nc(-c2ccccc2)n1)c1ccc(Cl)cc1	Activity [4]: 35%
38	–	5	–	309 nM (antagonist)	O=C(Nc1nc(-c2ccccc2)cc(-c2ccccc2)n1)c1ccccc1	–
4	–	0	–	224 nM (antagonist)	CC(C)(C)C(=O)Nc1nc(-c2ccccc2)cc(-c2ccccc2)n1	–
13	–	0	–	–	Cc1ccc(C(=O)Nc2nc(-c3ccccc3)cc(-c3ccccc3)n2)cc1	Activity [4]: 37%
–	189 nM (antagonist)	–	25 nM (antagonist)	7.58 nM (antagonist)	O=C(Nc1cc(-c2ccccc2)nc(-c2ccccc2)n1)C1CC1	–
–	899 nM (antagonist)	–	147 nM (antagonist)	–	CCC(C)C(=O)Nc1cc(-c2ccccc2)nc(-c2ccccc2)n1 (centres undefined)	Activity [1]: 44%; Activity [6]: 60%; Activity [7]: Antagonist
–	124 nM (antagonist)	–	167 nM (antagonist)	–	CCCC(=O)Nc1cc(-c2ccccc2)nc(-c2ccccc2)n1	–
32	208 nM (antagonist)	–	–	–	O=C(Nc1cc(-c2ccccc2)nc(-c2ccccc2)n1)C1CCCCC1	–
38	–	7	–	3.7 nM (antagonist)	CCCC(=O)Nc1nc(-c2ccccc2)cc(-c2ccccc2)n1	Activity ([1]; filed as antagonist): 54%
45	–	44	–	8.87 nM (antagonist)	CC(C)C(=O)Nc1nc(-c2ccccc2)cc(-c2ccccc2)n1	Activity ([1]; filed as antagonist): 79%
23	–	42	–	25.1 nM (antagonist)	CC(C)CC(=O)Nc1nc(-c2ccccc2)cc(-c2ccccc2)n1	–
–	–	17	1300 nM (antagonist)	–	O=C(Nc1cc(-c2ccccc2)nc(-c2ccccc2)n1)c1ccccc1	Selectivity ratio [8]: 2
–	376 nM (antagonist)	–	267 nM (antagonist)	–	CC(C)C(=O)Nc1cc(-c2ccccc2)nc(-c2ccccc2)n1	Selectivity ratio [8]: 24
–	228 nM (antagonist)	–	676 nM (antagonist)	24.9 nM (antagonist)	O=C(Nc1nc(-c2ccccc2)cc(-c2ccccc2)n1)C1CC1	–
18	–	33	–	107 nM (antagonist)	O=C(Nc1nc(-c2ccccc2)cc(-c2ccccc2)n1)C1CCC1	–
39	–	11	–	11.4 nM (antagonist)	O=C(Nc1nc(-c2ccccc2)cc(-c2ccccc2)n1)C1CCCC1	Activity [1]: 42%
